Publication PMC8897208 (Acta Pharmaceutica Sinica. B, 2021)

Assays:
SIRT6 [1] = target: T1, SIRT6 (Homo sapiens, UniProt Q8N6T7); experiment: In vitro nucleosome deacetylation assay; format: biochemical; settings: Western blot
Summary of the method: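 Nucleosomes were isolated from HeLa cells and deacetylated in vitro by SIRT6 in the presence of NAD+. H3K9Ac and H3K18Ac were detected by Western blot.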

SIRT6 [2] = target: T1, SIRT6; experiment: Biolayer interferometry; format: binding
HDAC4 = HDAC4 (Homo sapiens, UniProt P56524); experiment: HDACs selectivity assay; format: biochemical
Summary of the method: (§1)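 Enzyme selectivity panel was run by an outside contract lab to its standard assay protocols. IC50 values came from dose–response fitting of the data points. Each experiment was done independently at least three times.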

HDAC6 = target: T2, HDAC6 (Homo sapiens, UniProt Q9UBN7); experiment: HDACs selectivity assay; format: biochemical
T2 sequence (Q9UBN7 1-1215): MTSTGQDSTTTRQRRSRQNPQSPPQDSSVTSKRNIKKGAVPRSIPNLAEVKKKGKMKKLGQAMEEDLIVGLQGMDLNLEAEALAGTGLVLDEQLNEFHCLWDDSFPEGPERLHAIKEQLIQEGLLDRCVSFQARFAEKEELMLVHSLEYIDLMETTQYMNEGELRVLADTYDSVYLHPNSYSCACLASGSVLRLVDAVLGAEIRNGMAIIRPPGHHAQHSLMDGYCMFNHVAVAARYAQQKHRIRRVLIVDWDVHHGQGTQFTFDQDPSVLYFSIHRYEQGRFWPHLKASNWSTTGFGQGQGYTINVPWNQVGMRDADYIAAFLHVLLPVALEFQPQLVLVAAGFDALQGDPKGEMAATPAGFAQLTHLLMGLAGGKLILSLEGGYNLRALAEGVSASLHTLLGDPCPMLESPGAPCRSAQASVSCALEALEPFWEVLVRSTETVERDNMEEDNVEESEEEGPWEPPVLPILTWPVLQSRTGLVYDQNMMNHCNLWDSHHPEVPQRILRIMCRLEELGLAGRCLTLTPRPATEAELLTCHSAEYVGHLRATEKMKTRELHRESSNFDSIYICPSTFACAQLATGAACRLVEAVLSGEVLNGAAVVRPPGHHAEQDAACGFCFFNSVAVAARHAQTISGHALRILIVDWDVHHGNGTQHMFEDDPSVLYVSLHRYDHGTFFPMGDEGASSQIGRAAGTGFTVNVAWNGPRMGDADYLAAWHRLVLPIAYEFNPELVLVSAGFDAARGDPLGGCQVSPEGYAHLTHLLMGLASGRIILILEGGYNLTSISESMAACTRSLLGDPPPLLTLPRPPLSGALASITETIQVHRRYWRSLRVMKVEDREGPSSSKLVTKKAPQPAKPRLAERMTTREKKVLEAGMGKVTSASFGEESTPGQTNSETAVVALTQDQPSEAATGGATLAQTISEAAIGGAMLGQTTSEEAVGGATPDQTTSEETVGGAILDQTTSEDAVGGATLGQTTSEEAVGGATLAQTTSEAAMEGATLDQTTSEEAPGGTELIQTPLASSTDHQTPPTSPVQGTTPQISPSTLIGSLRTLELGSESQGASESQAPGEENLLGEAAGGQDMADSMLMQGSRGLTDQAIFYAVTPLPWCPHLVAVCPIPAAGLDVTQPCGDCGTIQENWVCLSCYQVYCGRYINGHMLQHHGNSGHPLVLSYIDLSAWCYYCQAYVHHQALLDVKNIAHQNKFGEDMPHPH
Summary of the method: as §1

HDAC11 = target: T3, HDAC11 (Homo sapiens, UniProt Q96DB2); experiment: HDACs selectivity assay; format: biochemical
T3 sequence (Q96DB2 1-347): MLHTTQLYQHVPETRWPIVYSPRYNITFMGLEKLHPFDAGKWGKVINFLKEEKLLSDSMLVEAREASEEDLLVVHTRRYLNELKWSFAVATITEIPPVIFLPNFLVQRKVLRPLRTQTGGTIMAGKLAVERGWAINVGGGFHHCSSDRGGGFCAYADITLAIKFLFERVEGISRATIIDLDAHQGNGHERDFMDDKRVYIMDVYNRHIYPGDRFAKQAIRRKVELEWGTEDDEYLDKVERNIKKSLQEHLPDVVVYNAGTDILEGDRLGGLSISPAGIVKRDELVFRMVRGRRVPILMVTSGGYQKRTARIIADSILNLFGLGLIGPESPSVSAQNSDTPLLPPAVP
Summary of the method: as §1

SIRT1 = target: T4, SIRT1 (Homo sapiens, UniProt Q96EB6); experiment: HDACs selectivity assay; format: biochemical
T4 sequence (Q96EB6 1-747): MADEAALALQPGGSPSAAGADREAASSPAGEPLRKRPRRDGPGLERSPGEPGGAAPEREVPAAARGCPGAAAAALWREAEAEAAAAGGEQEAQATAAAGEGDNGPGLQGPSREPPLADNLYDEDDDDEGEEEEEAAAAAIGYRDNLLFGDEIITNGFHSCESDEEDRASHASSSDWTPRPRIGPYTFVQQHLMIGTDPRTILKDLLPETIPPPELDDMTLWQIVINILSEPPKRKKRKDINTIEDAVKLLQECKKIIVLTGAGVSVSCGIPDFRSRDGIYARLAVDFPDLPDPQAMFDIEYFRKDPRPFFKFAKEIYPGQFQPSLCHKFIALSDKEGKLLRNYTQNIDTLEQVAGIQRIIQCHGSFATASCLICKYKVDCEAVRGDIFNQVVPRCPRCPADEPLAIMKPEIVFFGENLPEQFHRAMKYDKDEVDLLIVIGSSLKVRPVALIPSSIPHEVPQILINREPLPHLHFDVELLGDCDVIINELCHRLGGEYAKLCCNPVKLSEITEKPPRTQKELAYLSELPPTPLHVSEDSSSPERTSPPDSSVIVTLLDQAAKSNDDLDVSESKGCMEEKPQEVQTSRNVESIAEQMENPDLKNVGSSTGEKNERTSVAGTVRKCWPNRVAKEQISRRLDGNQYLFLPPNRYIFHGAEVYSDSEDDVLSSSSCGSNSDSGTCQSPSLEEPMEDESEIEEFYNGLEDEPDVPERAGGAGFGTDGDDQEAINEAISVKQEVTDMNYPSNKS
Summary of the method: as §1

SIRT5 (residues 34–302) = target: T5, SIRT5 (residues 34–302) (Homo sapiens, UniProt Q9NXA8); experiment: Selectivity FDL deacetylation assay; format: biochemical
T5 sequence (Q9NXA8 34-302): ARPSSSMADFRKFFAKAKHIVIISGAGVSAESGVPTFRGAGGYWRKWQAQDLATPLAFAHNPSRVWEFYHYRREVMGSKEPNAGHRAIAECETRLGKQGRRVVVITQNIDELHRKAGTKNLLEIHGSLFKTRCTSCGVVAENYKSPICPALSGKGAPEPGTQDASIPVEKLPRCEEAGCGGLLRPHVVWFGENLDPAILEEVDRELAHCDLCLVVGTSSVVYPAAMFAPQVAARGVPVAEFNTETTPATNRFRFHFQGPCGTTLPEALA

MiaPaCa-2 cells = experiment: Proliferation assay; format: cell-based; settings: MiaPaCa-2, up to 20 μmol/L, 48 h, CCK-8

T1 sequence (Q8N6T7 whole entry): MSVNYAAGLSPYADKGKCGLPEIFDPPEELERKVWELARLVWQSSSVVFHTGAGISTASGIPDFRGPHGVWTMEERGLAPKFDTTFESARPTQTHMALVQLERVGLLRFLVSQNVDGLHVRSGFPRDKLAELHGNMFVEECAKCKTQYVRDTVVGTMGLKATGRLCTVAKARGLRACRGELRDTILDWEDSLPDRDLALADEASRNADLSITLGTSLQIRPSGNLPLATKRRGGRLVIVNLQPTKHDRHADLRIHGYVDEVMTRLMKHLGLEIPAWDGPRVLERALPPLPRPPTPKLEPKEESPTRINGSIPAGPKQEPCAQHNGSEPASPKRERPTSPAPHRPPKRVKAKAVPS
Chain of HDAC4 (P56524 whole entry): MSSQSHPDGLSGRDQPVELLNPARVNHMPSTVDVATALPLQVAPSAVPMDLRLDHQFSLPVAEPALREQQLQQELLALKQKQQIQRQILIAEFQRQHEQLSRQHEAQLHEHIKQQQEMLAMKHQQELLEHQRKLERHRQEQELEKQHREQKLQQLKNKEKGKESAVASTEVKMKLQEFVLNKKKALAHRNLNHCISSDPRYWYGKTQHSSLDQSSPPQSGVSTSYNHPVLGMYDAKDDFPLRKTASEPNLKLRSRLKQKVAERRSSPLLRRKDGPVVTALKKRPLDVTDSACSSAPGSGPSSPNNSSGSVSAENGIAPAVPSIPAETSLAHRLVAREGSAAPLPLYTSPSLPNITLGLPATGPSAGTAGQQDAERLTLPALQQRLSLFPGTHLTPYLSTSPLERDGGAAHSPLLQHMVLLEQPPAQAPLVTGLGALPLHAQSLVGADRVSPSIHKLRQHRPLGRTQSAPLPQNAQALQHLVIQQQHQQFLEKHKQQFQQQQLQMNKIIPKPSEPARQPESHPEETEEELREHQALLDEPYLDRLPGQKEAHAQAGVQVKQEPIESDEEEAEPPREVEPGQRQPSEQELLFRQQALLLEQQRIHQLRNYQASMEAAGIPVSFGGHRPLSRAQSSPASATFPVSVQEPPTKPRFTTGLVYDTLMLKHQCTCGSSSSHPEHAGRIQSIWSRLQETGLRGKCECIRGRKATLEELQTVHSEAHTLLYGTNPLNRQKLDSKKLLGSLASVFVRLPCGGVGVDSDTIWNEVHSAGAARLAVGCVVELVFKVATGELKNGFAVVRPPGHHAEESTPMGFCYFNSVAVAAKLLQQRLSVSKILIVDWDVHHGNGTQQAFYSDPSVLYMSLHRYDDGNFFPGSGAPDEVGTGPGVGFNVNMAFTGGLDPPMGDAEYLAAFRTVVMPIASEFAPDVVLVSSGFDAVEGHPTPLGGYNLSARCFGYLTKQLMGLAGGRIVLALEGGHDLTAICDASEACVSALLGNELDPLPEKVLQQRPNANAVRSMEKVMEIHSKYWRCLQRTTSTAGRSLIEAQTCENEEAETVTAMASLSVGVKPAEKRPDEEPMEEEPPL

With `Nc1nonc1-n1cc(C(=O)N/N=C/c2cc(Cl)cc(C(F)(F)F)c2)nn1` [JYQ-42] the “inhibition of SIRT6 deacetylase activity on nucleosomes” value (SIRT6 [1]; 0.5 μmol/L) was “inhibit the deacetylase activity of SIRT6 significantly”, the “inhibition of SIRT6 deacetylase activity on nucleosomes” value (SIRT6 [1]; 1 μmol/L) was “completely/totally inhibited” and the Kd (SIRT6 [2]) was 13.2 µM. The IC50 (HDAC4) was over 100 µM, the IC50 (HDAC6) was over 100 µM and the IC50 (HDAC11) was over 100 µM. The IC50 (SIRT1) was over 100 µM, the IC50 (SIRT5 (residues 34–302)) was over 100 µM and the cell growth (MiaPaCa-2 cells) was “no significant impact on cell growth”.
